From ChEMBL document CHEMBL1795313, “Synthesis and antimicrobial activities of hexahydroimidazo[1,5-a]pyridinium bromides with varying benzyl substituents” (Eur J Med Chem, 2011)

Legend:
Klebsiella pneumoniae = assay: Antimicrobial activity against Klebsiella pneumoniae CCM 2318 after 18 hrs by microdilution method; assay type: functional
Method in brief: (§1)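 NCCLS M7-A4 broth microdilution. Two-fold series from 400 to 0.78 made in sterile distilled water. Overnight bacteria in double-strength Mueller-Hinton broth, adjusted to 10⁸ cfu/mL (McFarland 0.5). Incubated 37 °C, 18 h. MIC taken as the first well without turbidity. Medium-only and water-plus-medium controls.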

[1] = system: Staphylococcus epidermidis; assay: Antimicrobial activity against Staphylococcus epidermidis ATCC 12228 after 18 hrs by microdilution method; assay type: functional
Method in brief: (§2)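 Broth microdilution per NCCLS M7-A4. Stocks kept on nutrient agar at 4 °C. Overnight cultures in double-strength Mueller-Hinton broth, adjusted to 10⁸ cfu/mL against McFarland 0.5. Compounds serially diluted in sterile distilled water (400 down to 0.78). Incubated at 37 °C for 18 h. MIC taken as the first well without turbidity. Wells without organism and water/medium growth controls included.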

Escherichia coli = assay: Antimicrobial activity against Escherichia coli ATCC 8739 after 18 hrs by microdilution method; assay type: functional; method in brief: as §2
Salmonella typhimurium = assay: Antimicrobial activity against Salmonella Typhimurium CCM 5445 after 18 hrs by microdilution method; assay type: functional, Salmonella enterica subsp. enterica serovar Typhimurium; method in brief: as §1
Proteus vulgaris = assay: Antimicrobial activity against Proteus vulgaris ATCC 6897 after 18 hrs by microdilution method; assay type: functional; method in brief: as §1
[2] = Acute toxicity in po dosed Swiss albino mouse after 24 hrs; assay type: organism-based; conditions: in vivo
Method in brief: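 Mice dosed orally, 5 male and 5 female per group; limit test at 2000 mg/kg, plus classical LD50 test; toxic responses and deaths recorded over 24 h; LD50 derived from lethality.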

Bacillus cereus = assay: Antimicrobial activity against Bacillus cereus CCM 99 after 18 hrs by microdilution method; assay type: functional; method in brief: as §1
Pichia kudriavzevii = assay: Antifungal activity against Candida krusei ATCC 6258 after 18 hrs by microdilution method; assay type: functional; conditions: ATCC 6258, 18 h
Method in brief: as §1, with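 “M27-A” for “M7-A4”, “microdilution for yeast.” for “microdilution.”, “Inoculum” for “Overnight bacteria”, “yeast glucose” for “Mueller-Hinton”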

Micrococcus luteus = assay: Antimicrobial activity against Micrococcus luteus ATCC 9341 after 18 hrs by microdilution method; assay type: functional; method in brief: as §1
Candida albicans = assay: Antifungal activity against Candida albicans ATCC 10231 after 18 hrs by microdilution method; assay type: functional; conditions: ATCC 10231, 18 h
Method in brief: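 Yeast broth microdilution per NCCLS M27-A. Stock kept on potato dextrose agar at 4 °C. Suspension in double-strength yeast glucose broth, adjusted to 10⁸ cfu/mL by McFarland 0.5. Water-based twofold series (400 down to 0.78) used. Incubated at 37 °C for 18 h. MIC is the lowest concentration with no visible turbidity.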

Staphylococcus aureus = assay: Antimicrobial activity against Staphylococcus aureus 6538/P after 18 hrs by microdilution method; assay type: functional; method in brief: as §2
[3] = Salmonella enterica, CCM 5445, 18 h

Molecule | MIC (Klebsiella pneumoniae; CCM 2318, 18 h) [µg/mL] | MIC ([1]; ATCC 12228, 18 h) [µg/mL] | MIC (Escherichia coli; ATCC 8739, 18 h) [µg/mL] | MIC (Salmonella typhimurium; [3]) [µg/mL] | MIC (Proteus vulgaris; ATCC 6897, 18 h) [µg/mL] | LD50 at 24 h [2] [mg/kg] | MIC (Bacillus cereus; CCM 99, 18 h) [µg/mL] | MIC (Pichia kudriavzevii) [µg/mL] | MIC (Micrococcus luteus; ATCC 9341, 18 h) [µg/mL] | MIC (Candida albicans) [µg/mL] | MIC (Staphylococcus aureus) [µg/mL] | MIC (Klebsiella pneumoniae) [µg/mL] | MIC [1] [µg/mL] | MIC (Escherichia coli) [µg/mL] | MIC (Salmonella typhimurium; Salmonella enterica subsp. enterica serovar Typhimurium) [µg/mL] | MIC (Proteus vulgaris) [µg/mL] | MIC (Bacillus cereus) [µg/mL] | MIC (Micrococcus luteus) [µg/mL]
Fc1c(F)c(F)c(C[N+]2=CN3CCCCC3C2)c(F)c1F.[Br-] (centres undefined) | 12.5 | 0.78 | 25 | 25 | 12.5 | 978 | 6.25 | 3.12 | 0.78 | 12.5 | 3.12 | – | – | – | – | – | – | –
N#Cc1ccc(C[N+]2=CN3CCCCC3C2)cc1.[Br-] (centres undefined) | 12.5 | 1.56 | 0.78 | 0.78 | 6.25 | > 2000 | 3.12 | 0.78 | 0.78 | 0.78 | 1.56 | – | – | – | – | – | – | –
C1=[N+](Cc2ccccc2)CC2CCCCN12.[Br-] (centres undefined) | > 400 | 50 | > 400 | > 400 | > 400 | 907 | > 400 | > 400 | 3.12 | > 400 | 100 | – | – | – | – | – | – | –
Cc1ccc(C[N+]2=CN3CCCCC3C2)cc1.[Br-] (centres undefined) | 0.78 | 1.56 | 0.78 | 50 | 6.25 | > 2000 | < 0.78 | 0.78 | 6.25 | 3.12 | 3.12 | – | – | – | – | – | – | –
CC(C)(C)c1ccc(C[N+]2=CN3CCCCC3C2)cc1.[Br-] (centres undefined) | 200 | 100 | 200 | 100 | 50 | 838 | 200 | 50 | 12.5 | 25 | 100 | – | – | – | – | – | – | –
GENTAMICIN | – | – | – | – | – | – | – | – | – | – | 3.12 | 25 | 1.56 | 3.12 | 6.25 | 0.78 | 6.25 | 1.56
Clc1ccc(C[N+]2=CN3CCCCC3C2)c(Cl)c1.[Br-] (centres undefined) | 12.5 | 0.78 | 3.12 | 0.78 | 1.56 | 1890 | 3.12 | 0.78 | 0.78 | 0.78 | 0.78 | – | – | – | – | – | – | –
